The source made the active and inactive calls. The calls are words filed in the database; no cut-off is given here.
What was measured:
HUVEC [1] = experiment: Effect on pro-angiogenic property in human umbilical cord derived endothelial colony forming cells assessed as cell migration treated for 72 hrs measured by crystal violet staining analysis based gap closure assay; format: functional; settings: dose 0.1-5 µM
HUVEC [2] = experiment: Effect on pro-angiogenic property in human umbilical cord derived endothelial colony forming cells assessed as increase in VEGFR2 protein level by Western blotting analysis; format: functional, cell-based
HUVEC [3] = experiment: Effect on pro-angiogenic property in human umbilical cord derived endothelial colony forming cells assessed as increase in VEGFR2 protein phosphorylation by Western blotting analysis; format: functional, cell-based
HUVEC [4] = experiment: Effect on pro-angiogenic property in human umbilical cord derived endothelial colony forming cells assessed as increase in CXCR4 level by qRT-PCR analysis; format: functional, cell-based
Mus musculus = experiment: Activation of vasculogenesis in NOD/SCID immunodeficient mouse xenografted with drug pretreated human umbilical cord derived endothelial colony forming cells assessed as increase in formation of micro-capillaries in presence of panobinostat by H and E staining analysis; format: functional, organism-based
Summary of the method: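 ECFCs (4 × 10^6 cells/mL), drug cocktail-pretreated or not, mixed into 1.5 mg/mL type I collagen gels, polymerized 30 min at 37°C, held 18 hr in drug-free medium, implanted into flanks of 6–12-week-old NOD/SCID mice. Explants harvested at 3 weeks; H&E and anti-human CD31 staining; closed hCD31+ capillaries counted per area, n = 6 mice per group, ±SEM.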

HUVEC [5] = experiment: Effect on human umbilical cord derived endothelial colony forming cells assessed as decrease in H3K27me3 level by ChIP-qPCR analysis; format: functional, cell-based
HUVEC [6] = experiment: Effect on pro-angiogenic property in human umbilical cord derived endothelial colony forming cells assessed as increase in cell migration treated at 5 uM for 72 hrs in presence of panobinostat measured by crystal violet staining analysis based gap closure assay; format: functional
HUVEC [7] = experiment: Effect on human umbilical cord derived endothelial colony forming cells assessed as increase in H3K4me3 level in presence of panobinostat measured after removal of drug by qRT-PCR analysis; format: functional, cell-based
HUVEC [8] = experiment: Effect on human umbilical cord derived endothelial colony forming cells assessed as decrease in H3 acetylation level in presence of panobinostat measured after removal of drug
[9] = biological target: Histone acetyltransferase p300 (Homo sapiens) (UniProt Q09472); experiment: Inhibition of acetyl transferase P300 in human umbilical cord derived endothelial colony forming cells assessed as decrease in protein level by Western blotting analysis; format: cell-based; settings: Umbilical cord derived endothelial colony forming cell
Summary of the method: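 Cord-blood ECFCs were treated with an EZH2 inhibitor at 5 μM for 72 hr, then an HDAC inhibitor at 10 nM for 2 hr, or with vehicle. Levels of the epigenetic enzymes were read by western blot, with tubulin as loading control.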

HUVEC [10] = experiment: Resistance to serum induced starvation of cell apoptosis in human umbilical cord derived endothelial colony forming cells grown in EBM2 medium measured in presence of panobinostat by annexin V staining analysis; format: functional, cell-based
Summary of the method: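 Drug- or vehicle-pretreated ECFCs were serum-starved overnight (16 hr) in EBM-2 lacking supplements. Cells were then suspended in annexin V binding buffer, stained with annexin V and 7-AAD, and analysed by flow cytometry. Values are percentage of vehicle control ±SEM, n = 3 experiments in duplicate.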

[11] = biological target: Histone-lysine N-methyltransferase EZH2 (Homo sapiens) (UniProt Q15910); experiment: Inhibition of EZH2 in human umbilical cord derived endothelial colony forming cells assessed as decrease in H3K27me2 level for 24 to 72 hrs by Western blotting analysis; format: cell-based; settings: Umbilical cord derived endothelial colony forming cell, dose 0.01-5 µM, time 24-72 hrs
Summary of the method: (§1)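 Human cord-blood ECFC clones, at least three independent, passages 3–6, grown in EGM-2 with 10% FBS. Histone methylation marks were assessed by western blot, with total histone H3 and H4 as loading controls.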

HUVEC [12] = experiment: Effect on pro-angiogenic property in human umbilical cord derived endothelial colony forming cells assessed as formation of capillary network on matrigel; format: functional, cell-based; settings: dose 0.01-5 µM
Summary of the method: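 Drug- or vehicle-pretreated ECFCs seeded at 5,000 cells/well on phenol-red-free growth-factor-reduced Matrigel in duplicate; after 24 hr stained with 5 μg/mL calcein 5 min at 37°C, imaged at 2.5×. Total tube length expressed as percentage of vehicle control ±SEM, three independent experiments.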

[13] = test system: Umbilical cord derived endothelial colony forming cell; experiment: Activation of WNT pro-angiogenic pathway in human umbilical cord derived endothelial colony forming cells by measuring WNT4 level in presence of panobinostat by qRT-PCR analysis; format: cell-based; settings: filed as activator
[14] = test system: Umbilical cord derived endothelial colony forming cell; experiment: Activation of WNT pro-angiogenic pathway in human umbilical cord derived endothelial colony forming cells by measuring WNT9A level in presence of panobinostat by qRT-PCR analysis; format: cell-based; settings: filed as activator
[15] = biological target: Histone-lysine N-methyltransferase EZH2 (Homo sapiens) (UniProt Q15910); experiment: Inhibition of EZH2 in human umbilical cord derived endothelial colony forming cells assessed as decrease in H4K20me3 level at 0.01 to 5 uM measured after 24 to 72 hrs by Western blotting analysis; format: cell-based; settings: Umbilical cord derived endothelial colony forming cell, dose 0.01-5 µM, time 24-72 hrs; summary of the method: as §1
[16] = test system: Umbilical cord derived endothelial colony forming cell; experiment: Activation of WNT pro-angiogenic pathway in human umbilical cord derived endothelial colony forming cells by measuring FZD5 level in presence of panobinostat by qRT-PCR analysis; format: cell-based; settings: filed as activator
HUVEC [17] = experiment: Effect on pro-angiogenic property in human umbilical cord derived endothelial colony forming cells assessed as increase in intracellular NOTCH protein phosphorylation by Western blotting analysis; format: functional, cell-based
[18] = test system: Umbilical cord derived endothelial colony forming cell; experiment: Activation of WNT pro-angiogenic pathway in human umbilical cord derived endothelial colony forming cells by measuring MML1 level in presence of panobinostat by qRT-PCR analysis; format: cell-based; settings: filed as activator
[19] = biological target: Histone-lysine N-methyltransferase EZH2 (Homo sapiens) (UniProt Q15910); experiment: Inhibition of EZH2 in human umbilical cord derived endothelial colony forming cells assessed as decrease in H3K4me3 level at 0.01 to 5 uM measured after 24 to 72 hrs by Western blotting analysis; format: cell-based; settings: Umbilical cord derived endothelial colony forming cell, dose 0.01-5 µM, time 24-72 hrs; summary of the method: as §1
[20] = test system: Umbilical cord derived endothelial colony forming cell; experiment: Activation of WNT pro-angiogenic pathway in human umbilical cord derived endothelial colony forming cells by measuring FZD1 level in presence of panobinostat by qRT-PCR analysis; format: cell-based; settings: filed as activator
HUVEC [21] = experiment: Downregulation of DKK1 in human umbilical cord derived endothelial colony forming cells by qRT-PCR analysis; format: functional, cell-based
[22] = biological target: Histone-lysine N-methyltransferase EZH2 (Homo sapiens) (UniProt Q15910); experiment: Inhibition of EZH2 in human umbilical cord derived endothelial colony forming cells assessed as decrease in H3K9me3 level at 0.01 to 5 uM measured after 24 to 72 hrs by Western blotting analysis; format: cell-based; settings: Umbilical cord derived endothelial colony forming cell, dose 0.01-5 µM, time 24-72 hrs; summary of the method: as §1
[23] = biological target: Histone-lysine N-methyltransferase EZH2 (Homo sapiens) (UniProt Q15910); experiment: Inhibition of EZH2 in human umbilical cord derived endothelial colony forming cells assessed as decrease in H3K27me2 level at 0.01 to 5 uM by Western blotting analysis; format: cell-based; settings: Umbilical cord derived endothelial colony forming cell, dose 0.01-5 µM, time 24-72 hrs, TDE = time-dependent effect; summary of the method: as §1
HUVEC [24] = experiment: Effect on pro-angiogenic property in human umbilical cord derived endothelial colony forming cells assessed as increase in FZD7 level in presence of panobinostat by qRT-PCR analysis; format: functional, cell-based

Histone-lysine N-methyltransferase EZH2 (Homo sapiens), sequence (Q15910 whole entry, looked up): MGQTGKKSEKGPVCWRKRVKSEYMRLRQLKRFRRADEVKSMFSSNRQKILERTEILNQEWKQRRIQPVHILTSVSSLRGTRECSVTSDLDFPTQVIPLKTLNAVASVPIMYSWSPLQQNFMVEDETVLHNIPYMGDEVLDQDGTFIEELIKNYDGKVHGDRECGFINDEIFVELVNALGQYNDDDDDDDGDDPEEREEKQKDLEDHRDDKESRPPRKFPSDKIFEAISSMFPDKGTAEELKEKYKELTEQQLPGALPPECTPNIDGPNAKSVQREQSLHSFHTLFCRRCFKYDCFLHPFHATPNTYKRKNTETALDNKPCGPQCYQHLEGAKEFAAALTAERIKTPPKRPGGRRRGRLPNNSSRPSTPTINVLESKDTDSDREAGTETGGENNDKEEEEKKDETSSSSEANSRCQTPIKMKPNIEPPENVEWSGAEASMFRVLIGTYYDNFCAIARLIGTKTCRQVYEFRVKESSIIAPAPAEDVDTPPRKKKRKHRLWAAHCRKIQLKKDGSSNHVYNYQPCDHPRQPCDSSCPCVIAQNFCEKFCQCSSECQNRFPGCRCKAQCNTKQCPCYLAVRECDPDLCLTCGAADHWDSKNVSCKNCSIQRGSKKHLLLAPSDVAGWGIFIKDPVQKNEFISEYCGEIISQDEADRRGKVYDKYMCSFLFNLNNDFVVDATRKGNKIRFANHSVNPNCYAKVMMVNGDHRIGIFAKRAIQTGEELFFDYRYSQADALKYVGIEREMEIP
Histone acetyltransferase p300 (Homo sapiens), sequence (Q09472 whole entry): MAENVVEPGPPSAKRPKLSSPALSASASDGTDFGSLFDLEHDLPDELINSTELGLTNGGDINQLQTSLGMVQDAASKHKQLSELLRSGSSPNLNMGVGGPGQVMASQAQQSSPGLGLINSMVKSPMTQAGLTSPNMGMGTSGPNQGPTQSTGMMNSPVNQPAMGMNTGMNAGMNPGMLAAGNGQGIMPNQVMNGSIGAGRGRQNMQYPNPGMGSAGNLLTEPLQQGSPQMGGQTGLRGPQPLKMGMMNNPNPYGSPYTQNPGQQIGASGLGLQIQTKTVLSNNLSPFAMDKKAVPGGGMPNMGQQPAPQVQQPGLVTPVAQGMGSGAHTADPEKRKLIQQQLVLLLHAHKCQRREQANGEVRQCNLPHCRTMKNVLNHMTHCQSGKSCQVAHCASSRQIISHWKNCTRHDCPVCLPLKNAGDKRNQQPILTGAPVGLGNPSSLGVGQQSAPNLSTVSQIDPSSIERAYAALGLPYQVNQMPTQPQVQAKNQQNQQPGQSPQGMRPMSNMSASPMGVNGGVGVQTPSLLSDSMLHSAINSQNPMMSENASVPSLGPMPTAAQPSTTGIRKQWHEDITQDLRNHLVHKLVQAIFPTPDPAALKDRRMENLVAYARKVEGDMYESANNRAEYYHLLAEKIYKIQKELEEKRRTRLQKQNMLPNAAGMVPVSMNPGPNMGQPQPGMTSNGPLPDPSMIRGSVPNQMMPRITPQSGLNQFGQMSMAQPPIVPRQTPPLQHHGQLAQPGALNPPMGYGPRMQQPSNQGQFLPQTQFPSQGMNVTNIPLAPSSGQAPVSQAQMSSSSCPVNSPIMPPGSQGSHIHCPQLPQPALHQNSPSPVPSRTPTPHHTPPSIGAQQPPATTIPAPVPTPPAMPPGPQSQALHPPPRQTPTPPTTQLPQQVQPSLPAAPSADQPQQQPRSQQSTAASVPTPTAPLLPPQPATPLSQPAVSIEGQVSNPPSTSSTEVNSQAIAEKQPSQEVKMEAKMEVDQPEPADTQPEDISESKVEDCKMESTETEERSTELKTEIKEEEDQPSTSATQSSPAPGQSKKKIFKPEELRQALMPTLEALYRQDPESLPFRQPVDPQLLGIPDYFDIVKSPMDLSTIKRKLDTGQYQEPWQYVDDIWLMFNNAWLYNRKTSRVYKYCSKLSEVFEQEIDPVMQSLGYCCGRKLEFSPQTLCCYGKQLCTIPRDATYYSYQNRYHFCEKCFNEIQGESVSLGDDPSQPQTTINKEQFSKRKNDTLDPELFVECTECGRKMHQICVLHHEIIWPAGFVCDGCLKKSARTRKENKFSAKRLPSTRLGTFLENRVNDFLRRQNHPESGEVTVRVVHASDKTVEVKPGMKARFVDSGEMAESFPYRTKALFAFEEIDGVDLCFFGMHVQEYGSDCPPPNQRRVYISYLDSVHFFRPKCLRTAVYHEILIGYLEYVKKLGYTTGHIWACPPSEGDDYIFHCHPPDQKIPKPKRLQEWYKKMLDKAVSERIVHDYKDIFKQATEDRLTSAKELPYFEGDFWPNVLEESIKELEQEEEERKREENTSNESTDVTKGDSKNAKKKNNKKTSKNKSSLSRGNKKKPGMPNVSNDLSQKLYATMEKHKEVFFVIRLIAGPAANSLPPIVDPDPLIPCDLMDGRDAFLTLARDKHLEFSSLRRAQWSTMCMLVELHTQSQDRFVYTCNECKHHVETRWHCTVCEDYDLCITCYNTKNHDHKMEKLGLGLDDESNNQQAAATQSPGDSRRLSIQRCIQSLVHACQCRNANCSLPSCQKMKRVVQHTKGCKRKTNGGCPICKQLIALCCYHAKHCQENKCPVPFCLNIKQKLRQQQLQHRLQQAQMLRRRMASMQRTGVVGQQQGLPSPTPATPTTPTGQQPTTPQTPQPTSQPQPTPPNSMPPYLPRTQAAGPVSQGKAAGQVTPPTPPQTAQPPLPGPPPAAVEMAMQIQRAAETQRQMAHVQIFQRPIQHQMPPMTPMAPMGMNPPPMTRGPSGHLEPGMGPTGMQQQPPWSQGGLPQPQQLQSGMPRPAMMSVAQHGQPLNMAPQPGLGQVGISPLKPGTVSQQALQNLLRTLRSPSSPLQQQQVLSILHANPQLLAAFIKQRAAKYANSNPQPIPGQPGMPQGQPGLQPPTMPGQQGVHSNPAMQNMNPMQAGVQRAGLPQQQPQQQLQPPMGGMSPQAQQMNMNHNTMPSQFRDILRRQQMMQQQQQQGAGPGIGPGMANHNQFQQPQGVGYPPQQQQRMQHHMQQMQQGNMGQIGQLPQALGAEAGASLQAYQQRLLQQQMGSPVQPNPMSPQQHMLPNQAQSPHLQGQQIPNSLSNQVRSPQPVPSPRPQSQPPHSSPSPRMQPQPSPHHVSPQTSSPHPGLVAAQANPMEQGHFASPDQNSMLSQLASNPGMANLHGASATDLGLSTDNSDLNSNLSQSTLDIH

In the case of `CCCc1cc(C)[nH]c(=O)c1CNC(=O)c1cc(-c2ccnc(N3CCN(C)CC3)c2)cc2c1cnn2C(C)C`, the Activity (HUVEC [1]) is reported as “Dose-Dependent Effect”, the Activity (HUVEC [2]) is reported as “Active” and the Activity (HUVEC [3]) is reported as “Active”. The Activity (HUVEC [4]) was “Active”, the Activity (Mus musculus) was “Active” and the Activity (HUVEC [5]) was “Active”. The Activity (HUVEC [6]) was “Active”, the Activity (HUVEC [7]) was “Active” and the Activity (HUVEC [8]) was “Active”. The inhibition [9] was “inactive”, the Activity (HUVEC [10]) was “Active” and the inhibition [11] was “Dose-Dependent Effect”. The Activity (HUVEC [12]) was “Dose-Dependent Effect”, the Activity [13] was “Active” and the Activity [14] was “Active”. The inhibition [15] was “inactive”, the Activity [16] was “Active” and the Activity (HUVEC [17]) was “Active”. The Activity [18] was “Active”, the inhibition [19] was “inactive” and the Activity [20] was “Active”. For the same compound, the Activity (HUVEC [21]) was “Active”, the inhibition [22] was “inactive” and the inhibition [23] was “Tde”. The Activity (HUVEC [24]) was “Active”.
